Activity calls are given as the source filed them. The rule behind the calls is not given here.
Key:
[1] = molecular target: T1, Polyamine deacetylase HDAC10 (Homo sapiens, UniProt Q969S8); experiment: Inhibition of His-tagged HDAC10 expressed in Sf9 cells by fluorescence-based assay
T1 sequence (Q969S8 whole entry): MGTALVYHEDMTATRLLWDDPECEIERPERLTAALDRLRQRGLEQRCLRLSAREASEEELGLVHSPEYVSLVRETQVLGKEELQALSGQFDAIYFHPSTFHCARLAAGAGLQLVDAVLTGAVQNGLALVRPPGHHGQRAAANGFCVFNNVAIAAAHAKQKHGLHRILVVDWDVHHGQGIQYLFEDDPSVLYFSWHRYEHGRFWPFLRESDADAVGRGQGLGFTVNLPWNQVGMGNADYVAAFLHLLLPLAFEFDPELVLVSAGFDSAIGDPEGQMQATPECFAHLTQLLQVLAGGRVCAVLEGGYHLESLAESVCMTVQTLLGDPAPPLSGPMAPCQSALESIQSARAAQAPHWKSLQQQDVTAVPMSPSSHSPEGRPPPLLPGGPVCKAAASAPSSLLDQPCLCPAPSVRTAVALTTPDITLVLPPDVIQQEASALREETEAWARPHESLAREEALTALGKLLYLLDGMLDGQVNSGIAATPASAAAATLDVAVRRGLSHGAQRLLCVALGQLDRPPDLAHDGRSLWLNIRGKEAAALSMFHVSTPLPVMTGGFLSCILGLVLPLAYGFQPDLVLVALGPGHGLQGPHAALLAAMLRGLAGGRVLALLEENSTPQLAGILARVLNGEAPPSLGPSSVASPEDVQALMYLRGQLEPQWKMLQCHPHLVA

[2] = molecular target: T2, Histone deacetylase 8 (Homo sapiens, UniProt Q9BY41); experiment: Inhibition of His-tagged HDAC8 expressed in Sf9 cells by fluorescence-based assay
T2 sequence (Q9BY41 whole entry): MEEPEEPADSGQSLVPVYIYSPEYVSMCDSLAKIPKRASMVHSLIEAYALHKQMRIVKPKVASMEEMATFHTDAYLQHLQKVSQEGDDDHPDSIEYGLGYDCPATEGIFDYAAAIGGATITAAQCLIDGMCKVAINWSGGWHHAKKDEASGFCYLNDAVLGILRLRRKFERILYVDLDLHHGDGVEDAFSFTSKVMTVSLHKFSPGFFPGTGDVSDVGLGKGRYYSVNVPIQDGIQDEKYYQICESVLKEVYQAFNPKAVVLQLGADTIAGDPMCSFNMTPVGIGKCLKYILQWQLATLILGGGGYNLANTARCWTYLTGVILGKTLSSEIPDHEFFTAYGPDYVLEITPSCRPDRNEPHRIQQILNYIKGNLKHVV

[3] = molecular target: Histone deacetylase 1 (Homo sapiens, UniProt Q13547); experiment: Inhibition of His-tagged HDAC1 expressed in Sf9 cells by fluorescence-based assay
Chain of Histone deacetylase 1 (Q13547 whole entry): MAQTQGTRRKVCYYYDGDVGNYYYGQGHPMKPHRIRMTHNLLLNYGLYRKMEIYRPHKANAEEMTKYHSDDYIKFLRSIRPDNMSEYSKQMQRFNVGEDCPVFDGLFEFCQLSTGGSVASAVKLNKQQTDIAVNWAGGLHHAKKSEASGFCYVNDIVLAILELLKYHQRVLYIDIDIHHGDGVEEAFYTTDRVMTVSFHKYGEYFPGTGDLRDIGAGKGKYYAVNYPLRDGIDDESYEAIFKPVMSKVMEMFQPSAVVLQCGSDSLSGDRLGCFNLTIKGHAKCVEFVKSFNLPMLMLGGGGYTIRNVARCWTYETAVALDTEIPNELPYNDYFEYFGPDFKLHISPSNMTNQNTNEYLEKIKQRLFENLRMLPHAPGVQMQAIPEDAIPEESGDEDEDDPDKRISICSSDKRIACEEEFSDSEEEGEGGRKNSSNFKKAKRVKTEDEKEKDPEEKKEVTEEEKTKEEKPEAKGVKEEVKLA

[4] = molecular target: T3, Protein deacetylase HDAC6 (Homo sapiens, UniProt Q9UBN7); experiment: Inhibition of His-tagged HDAC6 expressed in Sf9 cells by fluorescence-based assay
T3 sequence (Q9UBN7 whole entry): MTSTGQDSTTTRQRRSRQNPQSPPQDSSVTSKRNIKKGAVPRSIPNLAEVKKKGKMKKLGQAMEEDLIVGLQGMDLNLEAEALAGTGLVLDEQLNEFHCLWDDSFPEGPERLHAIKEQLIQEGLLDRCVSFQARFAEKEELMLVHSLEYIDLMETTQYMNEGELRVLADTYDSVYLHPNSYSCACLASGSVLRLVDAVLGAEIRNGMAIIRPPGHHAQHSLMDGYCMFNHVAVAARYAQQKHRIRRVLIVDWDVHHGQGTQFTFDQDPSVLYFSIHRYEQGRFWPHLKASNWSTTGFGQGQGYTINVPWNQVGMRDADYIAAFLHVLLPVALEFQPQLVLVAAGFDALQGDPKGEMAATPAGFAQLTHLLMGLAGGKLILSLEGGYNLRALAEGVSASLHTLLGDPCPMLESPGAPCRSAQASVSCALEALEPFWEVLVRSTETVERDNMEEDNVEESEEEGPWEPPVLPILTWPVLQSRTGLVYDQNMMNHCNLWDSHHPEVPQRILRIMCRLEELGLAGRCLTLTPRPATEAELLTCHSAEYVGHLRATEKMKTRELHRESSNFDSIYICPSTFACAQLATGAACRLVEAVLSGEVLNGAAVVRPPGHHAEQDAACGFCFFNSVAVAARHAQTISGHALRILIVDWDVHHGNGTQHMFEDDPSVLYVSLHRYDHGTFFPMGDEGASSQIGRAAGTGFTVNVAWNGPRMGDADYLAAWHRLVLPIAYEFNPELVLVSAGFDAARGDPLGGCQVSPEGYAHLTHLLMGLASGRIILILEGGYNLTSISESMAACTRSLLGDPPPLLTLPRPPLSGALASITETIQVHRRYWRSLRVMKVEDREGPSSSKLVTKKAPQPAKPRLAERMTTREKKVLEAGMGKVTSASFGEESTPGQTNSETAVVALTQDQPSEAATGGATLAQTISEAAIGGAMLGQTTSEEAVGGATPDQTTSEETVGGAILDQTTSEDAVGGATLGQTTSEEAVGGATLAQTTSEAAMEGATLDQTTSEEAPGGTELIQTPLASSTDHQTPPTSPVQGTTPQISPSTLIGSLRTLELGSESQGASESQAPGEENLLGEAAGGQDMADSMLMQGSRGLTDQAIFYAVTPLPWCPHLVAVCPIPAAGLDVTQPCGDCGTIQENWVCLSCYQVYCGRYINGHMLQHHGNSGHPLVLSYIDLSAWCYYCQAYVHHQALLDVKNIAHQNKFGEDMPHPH

[5] = molecular target: Histone deacetylase 2 (Homo sapiens, UniProt Q92769); experiment: Inhibition of His-tagged HDAC2 expressed in Sf9 cells by fluorescence-based assay
Chain of Histone deacetylase 2 (Q92769 whole entry): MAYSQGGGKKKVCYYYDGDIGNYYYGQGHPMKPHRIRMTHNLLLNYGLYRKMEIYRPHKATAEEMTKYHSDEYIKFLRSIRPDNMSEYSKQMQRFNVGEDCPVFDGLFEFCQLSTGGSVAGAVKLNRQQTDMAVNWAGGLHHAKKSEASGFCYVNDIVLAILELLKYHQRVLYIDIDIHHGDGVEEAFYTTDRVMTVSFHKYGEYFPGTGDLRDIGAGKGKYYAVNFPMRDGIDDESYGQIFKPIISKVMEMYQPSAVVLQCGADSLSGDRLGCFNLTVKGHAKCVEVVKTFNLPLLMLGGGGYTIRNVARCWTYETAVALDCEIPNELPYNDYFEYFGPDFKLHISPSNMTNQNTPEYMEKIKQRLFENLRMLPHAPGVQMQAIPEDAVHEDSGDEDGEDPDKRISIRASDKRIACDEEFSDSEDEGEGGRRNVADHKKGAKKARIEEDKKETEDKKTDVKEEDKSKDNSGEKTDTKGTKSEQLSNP

[6] = system: neuronal; experiment: Protection against HCA-induced oxidative stress in Sprague-Dawley rat neuronal cells by MTT assay; assay type: functional, cell-based
Method in brief: (§1)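 Cortical neurons from E17 Sprague-Dawley rat fetuses, used 24 h after plating, in MEM with 5.5 g/L glucose, 10% fetal calf serum, 2 mM L-glutamine, 100 µM cystine; 5 mM HCA (pH 7.5) added together with compound (10 µM unless stated); viability after 48 h by MTT and calcein-AM/ethidium homodimer-1 staining; mean ± SE of four replicates.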

[7] = Toxicity against Sprague-Dawley rat neuronal cells at 50 uM; assay type: cell-based
[8] = system: Primary neuron; experiment: Increase in histone H4 acetylation in Sprague-Dawley rat neurons at 50 uM after 8 hrs; assay type: functional
Method in brief: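 Rat primary cortical neurons (fetal Sprague-Dawley, E17) treated 8 h; histones acid-extracted (0.4 N H2SO4) from nuclei, TCA-precipitated, run on 15% SDS gel; immunoblot with acetyl-H4 (1:1000) and total H4 (1:4000) antibodies, 3 h RT, HRP secondary 2 h, enhanced chemiluminescence detection.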

[9] = system: neuronal; experiment: Protection against HCA-induced oxidative stress Sprague-Dawley rat neuronal cells at 10 uM; assay type: functional, cell-based; method in brief: as §1

| SMILES | IC50 [1] | IC50 [2] | IC50 [3] | IC50 [4] | IC50 [5] | Activity [6] | Activity [7] | Activity [8] | Activity [9] |
| --- | --- | --- | --- | --- | --- | --- | --- | --- | --- |
| N[C@@H](Cc1ccc(O)cc1)C(=O)Nc1ccccc1-c1ccc(NC(=O)CCCCCCC(=O)NO)cc1 | 42.1 nM | 2060 nM | 36.9 nM | 9 nM | 205 nM |  |  |  |  |
| CN(C)c1ccc(C(=O)NCCCNC(=O)CS)cc1 | 8780 nM | 12300 nM | 5260 nM | 216 nM | > 30000 nM | Dose-dependent effect | Non-toxic | inactive |  |
| CN(C)c1ccc(C(=O)NCCCCNC(=O)CS)cc1 | 29700 nM | > 30000 nM | 11900 nM | 620 nM | > 30000 nM |  |  |  |  |
| O=C(CS)NCCCCCCNC(=O)Nc1ccccc1 | > 30000 nM | 13900 nM | 10800 nM | 2010 nM | > 30000 nM | Dose-dependent effect | Non-toxic | inactive |  |
| O=C(CS)NCCCCCC(=O)Nc1cccc2cccnc12 | 10700 nM | 6120 nM | 3220 nM | 95.3 nM | 7380 nM |  |  | Active | Active |
| CN(C)c1ccc(C(=O)NCCCCCCNC(=O)CS)cc1 | 3430 nM | 19100 nM | 1430 nM | 482 nM | 4640 nM |  |  | Active | Active |
| N[C@@H](Cc1c[nH]c2ccccc12)C(=O)Nc1ccccc1-c1ccc(NC(=O)CCCCCCC(=O)NO)cc1 | 28.3 nM | 1720 nM | 26.7 nM | 5.4 nM | 167 nM |  |  |  |  |
| CN(C)c1ccc(NC(=O)NCCCCCCC(=O)NO)cc1 | 176 nM | 1740 nM | 209 nM | 34.5 nM | 647 nM |  |  |  |  |
| CN(C)c1ccc(C(=O)NCCCCCNC(=O)CS)cc1 | 1540 nM | 10200 nM | 1080 nM | 114 nM |  |  |  |  |  |
| O=C(CCCCCCC(=O)Nc1nc(-c2cccc([N+](=O)[O-])c2)cs1)NO | 11.1 nM | 4090 nM | 8.5 nM | 3.7 nM | 113 nM |  |  |  |  |
| O=C(CCCCCNC(=O)NC12CC3CC(CC(C3)C1)C2)NO | 173 nM | 3410 nM | 152 nM | 102 nM | 1050 nM |  |  |  |  |
| CN(C)c1ccc(CNC(=O)NCCC(=O)NO)cc1 | 178 nM | 1050 nM | 130 nM | 45.5 nM | 492 nM |  |  |  |  |

— ChEMBL document CHEMBL1145385, “Functional differences in epigenetic modulators-superiority of mercaptoacetamide-based histone deacetylase inhibitors relative to hydroxamates in cortical neuron neuroprotection studies” (J Med Chem, 2007)
